Legend:
[1] = test system: M. smegmatis Leishmania hybrids (Leishmania/Trypanosoma decoding site); assay: MIC broth microdilution, cells with Leishmania/Trypanosoma hybrid ribosomes; type: cell-based, Mycobacterium smegmatis; conditions: for Relative resistance (ratio of mutant to wild-type MIC): Leishmania hybrids versus wild-type M. smegmatis; for MIC: M. smegmatis cells with Leishmania/Trypanosoma hybrid ribosomes, 37°C, 72 h
[2] = test system: cytosolic ribosomes in rabbit reticulocyte lysate; assay: Rabbit reticulocyte translation assay; type: biochemical; conditions: read-out: IC50, inhibition of luciferase synthesis, luciferase mRNA, 30°C, 90 min
Outline: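 Rabbit reticulocyte lysate supplied cytosolic ribosomes to translate firefly luciferase control mRNA (500 ng), with amino acids (100 μM each) and RNasin. Aminoglycosides were added as serial dilutions, then incubated at 30°C for 90 min. Luciferase substrate was added and luminescent activity read. IC50 and the 100% value came from best-fit nonlinear regression.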

[3] = test system: M. smegmatis mutants carrying human–bacterial hybrid ribosomes (Homo sapiens helix 44 decoding site); assay: MIC broth microdilution, cells with human-bacterial hybrid ribosomes; type: cell-based, Mycobacterium smegmatis; conditions: for Relative resistance (ratio of mutant to wild-type MIC): human hybrids versus wild-type M. smegmatis; for MIC: M. smegmatis cells with Homo sapiens hybrid ribosomes, 37°C, 72 h
[4] = test system: wild-type M. smegmatis 70S ribosomes; assay: Cell-free luciferase translation assay, wild-type ribosomes; type: biochemical; conditions: read-out: IC50, inhibition of luciferase synthesis; Mycobacterium smegmatis wild-type ribosomes; coupled transcription–translation, 37°C, 60 min
[5] = test system: Mycobacterium smegmatis hybrids with a Blastocrithidia decoding region; assay: MIC broth microdilution, cells with Blastocrithidia hybrid ribosomes; type: cell-based; conditions: M. smegmatis cells with Blastocrithidia hybrid ribosomes; 37°C, 72 h
[6] = test system: Mycobacterium smegmatis wild-type; assay: MIC broth microdilution, wild-type strain; type: cell-based; conditions: 37°C, 72 h

For `CCN[C@@H]1C[C@H](N)[C@@H](O[C@H]2OC(CN)=CC[C@H]2N)[C@H](O)[C@H]1O[C@H]1OC[C@](C)(O)[C@H](NC)[C@H]1O` [Netilmicin, netilmicin], the “Relative resistance (ratio of mutant to wild-type MIC)” value [1] was ≥ 1024, the IC50 [2] was 58000 nM and the “Relative resistance (ratio of mutant to wild-type MIC)” value [3] was ≥ 1024. It also gave an IC50 [4] of 50 nM.

`CNC(C)C1CCC(N)C(OC2C(N)CC(N)C(OC3OCC(C)(O)C(NC)C3O)C2O)O1` (stereo not shown) [Gentamicin, gentamicin] was tested, and the “Relative resistance (ratio of mutant to wild-type MIC)” value [1] was ≥ 1024 and the “Relative resistance (ratio of mutant to wild-type MIC)” value [3] was ≥ 1024.

With `NC[C@H]1O[C@H](O[C@H]2[C@H](O)[C@@H](O[C@H]3O[C@H](CO)[C@@H](O)[C@H](N)[C@H]3O)[C@H](N)C[C@@H]2N)[C@H](N)C[C@@H]1O` [Tobramycin, tobramycin] the “Relative resistance (ratio of mutant to wild-type MIC)” value [1] was ≥ 1024, the IC50 [2] was 38000 nM and the “Relative resistance (ratio of mutant to wild-type MIC)” value [3] was ≥ 1024. For the same molecule, the IC50 [4] was 20 nM.

kanamycin A was tested, and the MIC [5] was 1 µg/mL, the MIC [6] was 1 µg/mL and the “Relative resistance (ratio of mutant to wild-type MIC)” value [1] was ≥ 1024. The MIC [1] was >1024 µg/mL, the IC50 [2] was 67000 nM and the MIC [3] was >1024 µg/mL. For the same molecule, the “Relative resistance (ratio of mutant to wild-type MIC)” value [3] was ≥ 1024 and the IC50 [4] was 50 nM.

For `CN[C@@H]1[C@@H](O)[C@@H](O[C@@H]2[C@@H](O)[C@H](O[C@H]3O[C@H]([C@@H](C)O)[C@@H](O)[C@H](O)[C@H]3N)[C@@H](N)C[C@H]2N)OC[C@]1(C)O` [Geneticin, geneticin (G418)], the IC50 [2] was 200 nM and the IC50 [4] was 30 nM.

In the case of `NC[C@@H]1O[C@H](O[C@H]2[C@@H](O)[C@H](O[C@@H]3[C@@H](O)[C@H](N)C[C@H](N)[C@H]3O[C@H]3O[C@H](CO)[C@@H](O)[C@H](O)[C@H]3N)O[C@@H]2CO)[C@H](N)[C@@H](O)[C@@H]1O` [Paromomycin, paromomycin], the IC50 [2] is reported as 9200 nM, the “Relative resistance (ratio of mutant to wild-type MIC)” value [3] is reported as ≥ 1024 and the IC50 [4] is reported as 30 nM.

In the case of neomycin, the MIC [5] is reported as 1 µg/mL, the MIC [6] is reported as 0.5 µg/mL and the “Relative resistance (ratio of mutant to wild-type MIC)” value [1] is reported as ≥ 1024. For the same molecule, the MIC [1] was >1024 µg/mL, the IC50 [2] was 18000 nM and the MIC [3] was >1024 µg/mL. The “Relative resistance (ratio of mutant to wild-type MIC)” value [3] was ≥ 1024 and the IC50 [4] was 40 nM.
